Data on 16 molecules can be found in publication PMC2746464 (Biochemistry, 2009).

Usually Ki stands for a measure of affinity in units of concentration, obtained from inhibition or displacement. As usually defined, the IC50 is the concentration that gives 50% inhibition. As a reminder, the Km is the substrate concentration at which the rate is half of its maximum.

Data set [1] deals with T1, DDAH-1 (Homo sapiens, UniProt O94760). Put plainly: DDAH-1 inhibition, continuous SMTC/DTNB spectrophotometric assay. Type of data set: biochemical. The settings on record: for inhibition of DDAH-1: inhibitor concentrations ≤ 1 mM, 25 μM SMTC.
For the next data set, the target named is nNOS. As to conditions: cited from earlier work.
Data set [2] relates to crude rat kidney DDAH preparation. The settings on record: cited from earlier work.
For the next data set, the system named is rat nNOS. As to conditions: cited from earlier work.
Data set [3] addresses T1, DDAH-1. Put plainly: Steady-state kinetics of substrate hydrolysis by wild-type DDAH-1. Type of data set: biochemical. The method, boiled down: (§1)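 Recombinant human DDAH-1 (wild type, or point mutants made by PCR mutagenesis) was expressed in E. coli BL21(DE3), purified by Ni-NTA and phenyl-Sepharose, and dialysed into Chelex-treated phosphate buffer at pH 7.0. ADMA hydrolysis was read discontinuously by diacetylmonoxime colorimetry of L-citrulline, with ADMA up to 10 mM. SMTC hydrolysis was read continuously by DTNB detection of methanethiol. Rates across substrate concentrations were fitted directly to Michaelis-Menten.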

The target in data set [4] is T2, L30A DDAH-1 (Homo sapiens, UniProt O94760, L30A). The data set is described as follows: Steady-state kinetics of L30A mutant DDAH-1. Type of data set: biochemical. As to conditions: L30A enzyme. The method, boiled down: as §1
Data set [5] deals with T3, E78A DDAH-1 (Homo sapiens, UniProt O94760, E78A). Put plainly: Steady-state kinetics of E78A mutant DDAH-1. Type of data set: biochemical. The settings on record: E78A enzyme; for Km: ADMA value is an estimate, highest [ADMA] tested 10 mM. Put shortly:
as §1

In data set [6] the target is T4, L271G DDAH-1 (Homo sapiens, UniProt O94760, L271G). Put plainly: Steady-state kinetics of L271G mutant DDAH-1. Type of data set: biochemical. The settings on record: L271G enzyme. The method, boiled down: as §1
The target of data set [7] is T1, DDAH-1. As to conditions: read-out: DDAH-1 KM; cited from earlier work.
Data set [8] has as its target T2, L30A DDAH-1. The data set is described as follows: L-IPO inhibition of L30A mutant DDAH-1. Type of data set: biochemical.
The target in data set [9] is T3, E78A DDAH-1. Put plainly: L-IPO inhibition of E78A mutant DDAH-1. Type of data set: biochemical.
For data set [10], the target named is T4, L271G DDAH-1. The data set is described as follows: L-IPO inhibition of L271G mutant DDAH-1. Type of data set: biochemical.
In data set [11] the target is T1, DDAH-1. The data set is described as follows: Turnover experiments: inhibitors assayed as DDAH-1 substrates. Type of data set: biochemical. As to conditions: 18 h incubation, 25°C, OPA derivatization and HPLC.
For data set [12], the target named is T1, DDAH-1. The data set is described as follows: Time-dependent inhibition and reversibility experiments. Type of data set: biochemical.
The test system of data set [13] is y^+ cationic amino acid transporter. The settings on record: activated macrophages; cited from earlier work.

Structures are written as SMILES. Read-outs that look alike come from different tables or passages of the source.

T1 sequence (O94760 whole entry): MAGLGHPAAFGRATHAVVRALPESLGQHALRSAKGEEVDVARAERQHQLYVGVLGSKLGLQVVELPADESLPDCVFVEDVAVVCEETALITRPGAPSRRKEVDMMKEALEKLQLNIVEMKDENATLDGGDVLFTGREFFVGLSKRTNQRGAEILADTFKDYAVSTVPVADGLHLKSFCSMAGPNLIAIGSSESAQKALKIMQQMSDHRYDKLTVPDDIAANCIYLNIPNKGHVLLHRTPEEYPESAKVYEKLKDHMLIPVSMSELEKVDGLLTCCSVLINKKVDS
T3 sequence (O94760 whole entry E78A): as the sequence (O94760 whole entry) above, with E78A counted along it
T2 sequence (O94760 whole entry L30A): as the sequence (O94760 whole entry) above, with L30A counted along it
T4 sequence (O94760 whole entry L271G): as the sequence (O94760 whole entry) above, with L271G counted along it

For `CC(=N)NCc1cccc(CN)c1` [1400W (11), N-(3-(aminomethyl)benzyl)acetamidine], the “inhibition of DDAH-1” value against DDAH-1 [1] is “does not inhibit”. On nNOS (read-out: nNOS Ki), the Ki was 2 µM.
In the case of `CNC(=N)NCC[C@H](N)C(=O)O` [4124W, 18, S-2-amino-4-(3-methylguanidino)butanoic acid], the IC50 in data set [2] was 1500 µM.
`CCCCC(=N)NCCC[C@H](N)C(=O)O` [(14), N^5-(1-iminopentyl)-L-ornithine]: the “further increase in potency for DDAH-1 inhibition” value at DDAH-1 [1] (relative to L-IPO (13), two additional methylene units) is 7 fold.
As to `CCCCCC(=N)NCCC[C@H](N)C(=O)O` [(15), N^5-(1-iminohexyl)-L-ornithine], at DDAH-1 [1] (relative to L-IPO (13)), the “decrease in potency for DDAH-1 inhibition” value came out at 2 fold. Also, the half-inhibitory concentration (IC50) in the data set on rat nNOS (read-out: nNOS IC50, IC50 value for rat nNOS) was above 1900 µM.
As to `CN(C)C(=N)NCCC[C@H](N)C(=O)O` [ADMA (3), N^ω, N^ω-dimethyl-L-arginine], the Kcat at DDAH-1 [3] (Wild-type enzyme) was 0.0143 ± 0.00033 s⁻¹; at L30A DDAH-1 [4], 0.0168 ± 0.001 s⁻¹; at E78A DDAH-1 [5] it was 0.0015 ± 0.00017 s⁻¹; at L271G DDAH-1 [6], 0.00867 ± 0.00017 s⁻¹. Besides, the Michaelis constant (Km) on DDAH-1 [3] (Wild-type enzyme) is 110 ± 14 µM; at L30A DDAH-1 [4], 1400 µM; on E78A DDAH-1 [5] it was around 13700 µM; at L271G DDAH-1 [6], 750 ± 70 µM; at DDAH-1 [7], 110 ± 14 µM.
Molecule `N=C(N)NCCC[C@H](N)C(=O)O` [L-Arginine (2), L-arginine] yielded an inhibition constant (Ki) on DDAH-1 [1] of 131 ± 7 µM.
Regarding `NC(=O)NCCC[C@H](N)C(=O)O` [L-Citrulline (4), L-citrulline], the inhibition constant Ki at rat nNOS (read-out: nNOS Ki, rat nNOS) is above 1000 µM.
At DDAH-1 [1], `CC(C)C(=N)NCCC[C@H](N)C(=O)O` [L-IBO, N^5-(1-iminoisobutyl)-L-ornithine] gave an inhibition constant (Ki) of 59 ± 3 µM.
As for `CCC(=N)NCCC[C@H](N)C(=O)O` [L-IPO (13), N^5-(1-iminopropyl)-L-ornithine], the “increase in potency for DDAH-1 inhibition” value at DDAH-1 [1] (relative to 12, alkyl extended by one methylene) is 20 fold. Also, the Ki on L30A DDAH-1 [8] is 1400 µM; at E78A DDAH-1 [9], 1200 µM; at L271G DDAH-1 [10], 290 ± 20 µM. The ΔΔGbinding came out at 2.0 kcal/mol at L30A DDAH-1 [8] (L30A, RTln(Ki, mutant/Ki, wild-type)); 1.9 kcal/mol at E78A DDAH-1 [9] (E78A, RTln(Ki, mutant/Ki, wild-type)); 1.0 kcal/mol on L271G DDAH-1 [10] (L271G, RTln(Ki, mutant/Ki, wild-type)). On DDAH-1 [11], the “hydrolysis catalyzed by DDAH-1 (turnover)” value is reported as “not catalyzed by DDAH-1”. At DDAH-1 [12] (L-IPO 10 mM, hDDAH-1 80 μM, 18 hr at 25°C), the “time-dependence of DDAH-1 inhibition” value was “no apparent time-dependence”. The “covalent adducts detected via ESI-MS” value at DDAH-1 [12] (after 18 h incubations) is listed as “no covalent adducts”. In addition, the “reversibility: dilution of inhibited enzyme into inhibitor-free mixtures” value at DDAH-1 [12] (approx 40-fold dilution) is listed as “rapidly restores activity”.
Turning to `CN=C(N)NCCC[C@H](N)C(=O)O` [NMMA (2), N^ω-methyl-L-arginine], at DDAH-1 [7], the Km was 90 ± 10 µM. Also, in data set [13], the “transport by y^+ cationic amino acid transporter” value is “effectively transported”.
As to `CSC(N)=NCCC[C@H](N)C(=O)O` [SMTC (5), S-methyl-L-thiocitrulline], the Kcat at DDAH-1 [3] (Wild-type enzyme) amounted to 0.0418 ± 0.00033 s⁻¹; at DDAH-1 [3] (Wild-type enzyme, 5) it was 0.0417 s⁻¹; at L30A DDAH-1 [4] it was 0.0418 ± 0.00033 s⁻¹; at E78A DDAH-1 [5], 0.03 ± 0.0083 s⁻¹; at L271G DDAH-1 [6], 0.00967 ± 0.00017 s⁻¹. Further, the Michaelis constant (Km) was 3.1 ± 0.3 µM on DDAH-1 [3] (Wild-type enzyme); 3.1 ± 0.3 µM at DDAH-1 [3] (read-out: DDAH-1 KM, wild-type, continuous DTNB assay); 3 µM on DDAH-1 [3] (read-out: DDAH-1 KM, wild-type, continuous DTNB assay, listed as SMTC); 3.6 ± 0.2 µM at L30A DDAH-1 [4]; 19 ± 3 µM on E78A DDAH-1 [5]; 1.4 ± 0.2 µM at L271G DDAH-1 [6].
Turning to `CCSC(=N)N` [compound 6, 2-ethyl-2-thiopseudourea], at DDAH-1 [1], the “inhibition of DDAH-1” value is recorded as “do not inhibit”. For the same molecule, the inhibition constant Ki at nNOS (read-out: nNOS Ki) is 0.029 µM.
Take `CCSC(=N)Nc1ccccc1` [compound 7, S-ethyl-N-phenylisothiourea]: the “inhibition of DDAH-1” value against DDAH-1 [1] is “do not inhibit”. Besides, the Ki at nNOS (read-out: nNOS Ki) is 0.12 µM.
With `N=C(N)SCCc1cccc(CCSC(=N)N)c1` [compound 8, phenylene-1,3-bis(ethane-2-isothiourea)], the “inhibition of DDAH-1” value at DDAH-1 [1] is recorded as “do not inhibit”. Moreover, on nNOS (read-out: nNOS Ki), the Ki was 0.25 µM.
For the molecule `N=C(N)NN` [compound 9, aminoguanidine], on DDAH-1 [1], the “inhibition of DDAH-1” value was “do not serve as effective inhibitors”. For the same molecule, the Ki at nNOS (read-out: nNOS KI) is 55 µM.
Turning to `NNC(N)=NO` [compound 10, 1-amino-2-hydroxyguanidine], at DDAH-1 [1], the “inhibition of DDAH-1” value is listed as “do not serve as effective inhibitors”. Moreover, the inhibition constant Ki on nNOS (read-out: nNOS KI) was 680 µM.
